Measurements from ChEMBL document CHEMBL1275559, “Complex ciprofloxacin resistome revealed by screening a Pseudomonas aeruginosa mutant library for altered susceptibility” (2008).
The source made the active and inactive calls.

Columns and labels:
[1] = test system: Pseudomonas aeruginosa; experiment: Upregulation of nuoN gene in Pseudomonas aeruginosa PA2649 at 0.3 times MIC; format: functional, organism-based
How it was run: (§1)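 P. aeruginosa cells were treated with ciprofloxacin at 0.3× MIC or 1× MIC. Gene expression trend was scored relative to untreated cells.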

[2] = test system: Pseudomonas aeruginosa; experiment: Upregulation of putative phage tail sheath protein in Pseudomonas aeruginosa PA0622 at MIC after 48 hrs; format: functional, organism-based
[3] = test system: Pseudomonas aeruginosa; experiment: Upregulation of putative phage-related protein, tail component in Pseudomonas aeruginosa PA0641 at MIC; format: functional, organism-based
[4] = test system: Pseudomonas aeruginosa; experiment: Upregulation of putative phage-related protein, tail component in Pseudomonas aeruginosa PA0641 at 0.3 times MIC; format: functional, organism-based
[5] = test system: Pseudomonas aeruginosa; experiment: Upregulation of conserved hypothetical protein in Pseudomonas aeruginosa PA0647 at MIC; format: functional, organism-based; how it was run: as §1
[6] = test system: Pseudomonas aeruginosa; experiment: Downregulation of adhA gene in Pseudomonas aeruginosa PA5427 at MIC; format: functional, organism-based; how it was run: as §1
[7] = test system: Pseudomonas aeruginosa; experiment: Upregulation of putative major tail protein V in Pseudomonas aeruginosa PA0633 at MIC; format: functional, organism-based; how it was run: as §1
[8] = test system: Pseudomonas aeruginosa; experiment: Upregulation of mutL gene in Pseudomonas aeruginosa PA4946 at MIC; format: functional, organism-based; how it was run: as §1
[9] = test system: Pseudomonas aeruginosa; experiment: Upregulation of conserved hypothetical protein in Pseudomonas aeruginosa PA0613 at MIC after 48 hrs; format: functional, organism-based
[10] = test system: Pseudomonas aeruginosa; experiment: Upregulation of hypothetical protein in Pseudomonas aeruginosa PA0630 at 0.3 times MIC; format: functional, organism-based; how it was run: as §1
[11] = test system: Pseudomonas aeruginosa; experiment: Upregulation of hypothetical protein in Pseudomonas aeruginosa PA0338 at MIC; format: functional, organism-based; how it was run: as §1
[12] = test system: Pseudomonas aeruginosa; experiment: Upregulation of putative phage tail sheath protein in Pseudomonas aeruginosa PA0622 at 0.3 times MIC after 48 hrs; format: functional, organism-based
[13] = test system: Pseudomonas aeruginosa; experiment: Upregulation of conserved hypothetical protein in Pseudomonas aeruginosa PA0615 at MIC; format: functional, organism-based; how it was run: as §1
[14] = test system: Pseudomonas aeruginosa; experiment: Upregulation of hitB gene in Pseudomonas aeruginosa PA4688 at MIC; format: functional, organism-based; how it was run: as §1
[15] = test system: Pseudomonas aeruginosa; experiment: Upregulation of putative phage tail protein in Pseudomonas aeruginosa PA0619 at 0.3 times MIC; format: functional, organism-based; how it was run: as §1
[16] = test system: Pseudomonas aeruginosa; experiment: Downregulation of tig gene in Pseudomonas aeruginosa PA1800 at 1 times MIC relative to untreated control; format: functional, organism-based; how it was run: as §1
[17] = test system: Pseudomonas aeruginosa; experiment: Upregulation of putative phage tail tube protein in Pseudomonas aeruginosa PA0623 at 0.3 times MIC; format: functional, organism-based
[18] = test system: Pseudomonas aeruginosa; experiment: Upregulation of conserved hypothetical protein in Pseudomonas aeruginosa PA1433 at MIC after 48 hrs; format: functional, organism-based
[19] = test system: Pseudomonas aeruginosa; experiment: Upregulation of hypothetical protein in Pseudomonas aeruginosa PA4459 at MIC; format: functional, organism-based; how it was run: as §1
[20] = test system: Pseudomonas aeruginosa; experiment: Upregulation of hypothetical protein in Pseudomonas aeruginosa PA0616 at 0.3 times MIC; format: functional, organism-based; how it was run: as §1
[21] = test system: Pseudomonas aeruginosa; experiment: Upregulation of putative base plate assembly protein W in Pseudomonas aeruginosa PA0617 at 0.3 times MIC; format: functional, organism-based; how it was run: as §1
[22] = test system: Pseudomonas aeruginosa; experiment: Upregulation of hypothetical protein in Pseudomonas aeruginosa PA0736-PA0737 at MIC; format: functional, organism-based; how it was run: as §1
[23] = test system: Pseudomonas aeruginosa; experiment: Upregulation of mexB gene in Pseudomonas aeruginosa PA0426 at 0.3 times MIC relative to untreated control; format: functional, organism-based; how it was run: as §1
[24] = test system: Pseudomonas aeruginosa; experiment: Upregulation of putative tail formation protein in Pseudomonas aeruginosa PA0626 at MIC; format: functional, organism-based
[25] = test system: Pseudomonas aeruginosa; experiment: Upregulation of putative phage base plate assembly protein in Pseudomonas aeruginosa PA0618 at 0.3 times MIC; format: functional, organism-based; how it was run: as §1
[26] = test system: Pseudomonas aeruginosa; experiment: Upregulation of hypothetical protein in Pseudomonas aeruginosa PA0616 at MIC; format: functional, organism-based; how it was run: as §1
[27] = test system: Pseudomonas aeruginosa; experiment: Upregulation of putative tail fiber assembly protein in Pseudomonas aeruginosa PA0621 at 0.3 times MIC; format: functional, organism-based
[28] = test system: Pseudomonas aeruginosa; experiment: Upregulation of oprM gene in Pseudomonas aeruginosa PA0427 at 1 times MIC relative to untreated control; format: functional, organism-based; how it was run: as §1
[29] = test system: Pseudomonas aeruginosa; experiment: Upregulation of putative base plate assembly protein W in Pseudomonas aeruginosa PA0617 at MIC; format: functional, organism-based; how it was run: as §1
[30] = test system: Pseudomonas aeruginosa; experiment: Downregulation of betT1 gene in Pseudomonas aeruginosa PA5375 at 0.3 times MIC relative to untreated control
[31] = test system: Pseudomonas aeruginosa; experiment: Upregulation of ygdP gene in Pseudomonas aeruginosa PA0336 at 0.3 times MIC relative to untreated control; format: functional, organism-based
[32] = test system: Pseudomonas aeruginosa; experiment: Upregulation of conserved hypothetical protein in Pseudomonas aeruginosa PA0613 at 0.3 times MIC after 48 hrs; format: functional, organism-based
[33] = test system: Pseudomonas aeruginosa; experiment: Upregulation of putative tail fiber assembly protein in Pseudomonas aeruginosa PA0621 at MIC; format: functional, organism-based
[34] = test system: Pseudomonas aeruginosa; experiment: Upregulation of gidA gene in Pseudomonas aeruginosa PA5565 at MIC; format: functional, organism-based; how it was run: as §1
[35] = test system: Pseudomonas aeruginosa; experiment: Upregulation of putative minor tail protein L in Pseudomonas aeruginosa PA0638 at MIC; format: functional, organism-based; how it was run: as §1
[36] = test system: Pseudomonas aeruginosa; experiment: Upregulation of conserved hypothetical protein in Pseudomonas aeruginosa PA3784 at MIC after 48 hrs; format: functional, organism-based
[37] = test system: Pseudomonas aeruginosa; experiment: Upregulation of putative phage tail tube protein in Pseudomonas aeruginosa PA0623 at MIC; format: functional, organism-based
[38] = test system: Pseudomonas aeruginosa; experiment: Upregulation of atpB gene in Pseudomonas aeruginosa PA5560 at MIC; format: functional, organism-based; how it was run: as §1
[39] = test system: Pseudomonas aeruginosa; experiment: Upregulation of conserved hypothetical protein in Pseudomonas aeruginosa PA0624 at MIC; format: functional, organism-based; how it was run: as §1
[40] = test system: Pseudomonas aeruginosa; experiment: Upregulation of putative phage tail protein in Pseudomonas aeruginosa PA0619 at MIC; format: functional, organism-based
[41] = test system: Pseudomonas aeruginosa; experiment: Upregulation of hypothetical protein in Pseudomonas aeruginosa PA0630 at MIC; format: functional, organism-based; how it was run: as §1
[42] = test system: Pseudomonas aeruginosa; experiment: Upregulation of putative sensor/response regulator hybrid in Pseudomonas aeruginosa PA1611 at 0.3 times MIC; format: functional, organism-based
[43] = test system: Pseudomonas aeruginosa; experiment: Upregulation of hypothetical protein in Pseudomonas aeruginosa PA0736-PA0737 at 0.3 times MIC; format: functional, organism-based; how it was run: as §1
[44] = test system: Pseudomonas aeruginosa; experiment: Downregulation of nuoG gene in Pseudomonas aeruginosa PA2642 at MIC; format: functional, organism-based; how it was run: as §1
[45] = test system: Pseudomonas aeruginosa; experiment: Upregulation of putative tail length determination protein in Pseudomonas aeruginosa PA0636 at 0.3 times MIC; format: functional, organism-based
[46] = test system: Pseudomonas aeruginosa; experiment: Downregulation of oprF gene in Pseudomonas aeruginosa PA1777 at 1 times MIC relative to untreated control; format: functional, organism-based; how it was run: as §1
[47] = test system: Pseudomonas aeruginosa; experiment: Upregulation of hypothetical protein in Pseudomonas aeruginosa PA0338 at 0.3 times MIC; format: functional, organism-based; how it was run: as §1
[48] = test system: Pseudomonas aeruginosa; experiment: Upregulation of conserved hypothetical protein in Pseudomonas aeruginosa PA0624 at 0.3 times MIC; format: functional, organism-based; how it was run: as §1
[49] = test system: Pseudomonas aeruginosa; experiment: Upregulation of putative phage base plate assembly protein in Pseudomonas aeruginosa PA0618 at MIC; format: functional, organism-based; how it was run: as §1
[50] = test system: Pseudomonas aeruginosa; experiment: Upregulation of possible nuclease or phosphatase in Pseudomonas aeruginosa PA3958 at 0.3 times MIC after 48 hrs; format: functional, organism-based
[51] = test system: Pseudomonas aeruginosa; experiment: Upregulation of hypothetical protein in Pseudomonas aeruginosa PA0634 at 0.3 times MIC; format: functional, organism-based; how it was run: as §1
[52] = test system: Pseudomonas aeruginosa; experiment: Upregulation of hypothetical protein in Pseudomonas aeruginosa PA4685 at 0.3 times MIC; format: functional, organism-based; how it was run: as §1
[53] = test system: Pseudomonas aeruginosa; experiment: Downregulation of hypothetical protein in Pseudomonas aeruginosa PA3276 at 0.3 times MIC after 48 hrs; format: functional, organism-based
[54] = test system: Pseudomonas aeruginosa; experiment: Upregulation of putative tail fiber protein in Pseudomonas aeruginosa PA0620 at 0.3 times MIC; format: functional, organism-based
[55] = test system: Pseudomonas aeruginosa; experiment: Upregulation of ygdP gene in Pseudomonas aeruginosa PA0336 at 1 times MIC relative to untreated control; format: functional, organism-based
[56] = test system: Pseudomonas aeruginosa; experiment: Upregulation of putative tail fiber protein in Pseudomonas aeruginosa PA0620 at MIC; format: functional, organism-based
[57] = test system: Pseudomonas aeruginosa; experiment: Upregulation of putative phage tail assembly protein in Pseudomonas aeruginosa PA0640 at 0.3 times MIC; format: functional, organism-based; how it was run: as §1
[58] = test system: Pseudomonas aeruginosa; experiment: Upregulation of possible nuclease or phosphatase in Pseudomonas aeruginosa PA3958 at MIC after 48 hrs; format: functional, organism-based
[59] = test system: Pseudomonas aeruginosa; experiment: Upregulation of putative tail length determination protein in Pseudomonas aeruginosa PA0636 at MIC; format: functional, organism-based
[60] = test system: Pseudomonas aeruginosa; experiment: Upregulation of conserved hypothetical protein in Pseudomonas aeruginosa PA0615 at 0.3 times MIC; format: functional, organism-based; how it was run: as §1
[61] = test system: Pseudomonas aeruginosa; experiment: Upregulation of putative permease of ABC transporter in Pseudomonas aeruginosa PA2060 at 0.3 times MIC after 48 hrs; format: functional, organism-based
[62] = test system: Pseudomonas aeruginosa; experiment: Upregulation of putative major tail protein V in Pseudomonas aeruginosa PA0633 at 0.3 times MIC; format: functional, organism-based; how it was run: as §1
[63] = test system: Pseudomonas aeruginosa; experiment: Upregulation of hypothetical protein in Pseudomonas aeruginosa PA0634 at MIC; format: functional, organism-based; how it was run: as §1
[64] = test system: Pseudomonas aeruginosa; experiment: Upregulation of hitB gene in Pseudomonas aeruginosa PA4688 at 0.3 times MIC; format: functional, organism-based; how it was run: as §1
[65] = test system: Pseudomonas aeruginosa; experiment: Upregulation of putative phage tail assembly protein in Pseudomonas aeruginosa PA0640 at MIC; format: functional, organism-based; how it was run: as §1
[66] = test system: Pseudomonas aeruginosa; experiment: Downregulation of betT1 gene in Pseudomonas aeruginosa PA5375 at 0.3 times MIC relative to untreated control; format: functional, organism-based; how it was run: as §1
[67] = test system: Pseudomonas aeruginosa; experiment: Upregulation of conserved hypothetical protein in Pseudomonas aeruginosa PA0647 at 0.3 times MIC; format: functional, organism-based; how it was run: as §1
[68] = test system: Pseudomonas aeruginosa; experiment: Upregulation of putative tail formation protein in Pseudomonas aeruginosa PA0626 at 0.3 times MIC; format: functional, organism-based

Measured: Activity

O=C(O)c1cn(C2CC2)c2cc(N3CCNCC3)c(F)cc2c1=O
active: all assays above
